Laboratory results reported in publication PMC7049346 (Haematologica, 2019).

Key:
[1] = test system: rats; assay: Long-term toxicology study in normal rats; type: in vivo; settings: data not shown
[2] = test system: dogs; assay: Long-term toxicology study in dogs; type: in vivo
[3] = biological target: PDE4D7 (Homo sapiens, UniProt Q08499); assay: PDE enzyme inhibition, radiometric assay; type: biochemical
Outline: (§1)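 Recombinant human PDE enzymes (33 in the panel) were incubated in vitro with increasing concentrations of the test compound. Enzyme activity was measured radiometrically and IC50 values derived.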

[4] = biological target: PDE10A2 (Homo sapiens, UniProt Q9Y233); assay: PDE enzyme inhibition, radiometric assay; type: biochemical
Outline: as §1

[5] = biological target: PDE8B (Homo sapiens, UniProt O95263); assay: PDE enzyme inhibition, radiometric assay; type: biochemical
Outline: as §1

[6] = biological target: PDE4D2 (Homo sapiens, UniProt Q08499); assay: PDE enzyme inhibition, radiometric assay; type: biochemical
Outline: as §1

[7] = biological target: PDE4D5 (Homo sapiens, UniProt Q08499); assay: PDE enzyme inhibition, radiometric assay; type: biochemical
Outline: as §1

[8] = test system: HbSS-Townes mice; assay: Townes SCD model, 30 days daily oral dosing; type: in vivo; settings: 30 days
[9] = Locomotor activity and behavioral responses in toxicology studies; type: in vivo; settings: data not shown
[10] = test system: mice; assay: Classical fear conditioning model of learning and memory; type: in vivo; settings: similar dose of both PDE9i
[11] = biological target: PDE7B (Homo sapiens, UniProt Q9NP56); assay: PDE enzyme inhibition, radiometric assay; type: biochemical
Outline: as §1

[12] = biological target: PDE9A2 (Homo sapiens, UniProt O76083); assay: PDE enzyme inhibition, radiometric assay; type: biochemical; settings: IC50, recombinant human PDE9A2
Outline: as §1

[13] = biological target: PDE4B3 (Homo sapiens, UniProt Q07343); assay: PDE enzyme inhibition, radiometric assay; type: biochemical
Outline: as §1

[14] = biological target: PDE4B2 (Homo sapiens, UniProt Q07343); assay: PDE enzyme inhibition, radiometric assay; type: biochemical
Outline: as §1

[15] = biological target: PDE6C (Homo sapiens, UniProt P51160); assay: PDE enzyme inhibition, radiometric assay; type: biochemical
Outline: as §1

[16] = test system: rodents; assay: Fertility and fetal development in rodents; type: in vivo
[17] = biological target: PDE4A4 (Homo sapiens, UniProt P27815); assay: PDE enzyme inhibition, radiometric assay; type: biochemical
Outline: as §1

[18] = biological target: PDE5A3 (Homo sapiens, UniProt O76074); assay: PDE enzyme inhibition, radiometric assay; type: biochemical
Outline: as §1

[19] = biological target: PDE11A1 (Homo sapiens, UniProt Q9HCR9); assay: PDE enzyme inhibition, radiometric assay; type: biochemical
Outline: as §1

[20] = biological target: PDE3A (Homo sapiens, UniProt Q14432); assay: PDE enzyme inhibition, radiometric assay; type: biochemical
Outline: as §1

[21] = biological target: PDE2A3 (Homo sapiens, UniProt O00408); assay: PDE enzyme inhibition, radiometric assay; type: biochemical
Outline: as §1

[22] = Genotoxicity
[23] = Brain and plasma exposure in mice; type: in vivo, C57Bl/6J mice
[24] = biological target: PDE5A1 (Homo sapiens, UniProt O76074); assay: PDE enzyme inhibition, radiometric assay; type: biochemical
Outline: as §1

[25] = test system: K562 cells; assay: HbF induction in K562 cells; type: cell-based, human; settings: 72 h
[26] = test system: HbSS-Townes mice; assay: HbSS-Townes vaso-occlusive crisis model; type: in vivo
[27] = biological target: PDE4A1 (Homo sapiens, UniProt P27815); assay: PDE enzyme inhibition, radiometric assay; type: biochemical
Outline: as §1

[28] = biological target: PDE4D1 (Homo sapiens, UniProt Q08499); assay: PDE enzyme inhibition, radiometric assay; type: biochemical
Outline: as §1

[29] = biological target: PDE4D4 (Homo sapiens, UniProt Q08499); assay: PDE enzyme inhibition, radiometric assay; type: biochemical
Outline: as §1

[30] = biological target: PDE1A3 (Homo sapiens, UniProt P54750); assay: PDE enzyme inhibition, radiometric assay; type: biochemical
Outline: as §1

[31] = test system: UT-7 cells; assay: HbF induction in UT-7 cells; type: cell-based, human; settings: GM-CSF dependent erythroid line UT-7; data not shown
[32] = biological target: PDE1B (Homo sapiens, UniProt Q01064); assay: PDE enzyme inhibition, radiometric assay; type: biochemical
Outline: as §1

[33] = biological target: PDE5A2 (Homo sapiens, UniProt O76074); assay: PDE enzyme inhibition, radiometric assay; type: biochemical
Outline: as §1

[34] = biological target: PDE3B (Homo sapiens, UniProt Q13370); assay: PDE enzyme inhibition, radiometric assay; type: biochemical
Outline: as §1

[35] = biological target: PDE1C (Homo sapiens, UniProt Q14123); assay: PDE enzyme inhibition, radiometric assay; type: biochemical
Outline: as §1

[36] = biological target: PDE7A (Homo sapiens, UniProt Q13946); assay: PDE enzyme inhibition, radiometric assay; type: biochemical
Outline: as §1

[37] = biological target: PDE4C2 (Homo sapiens, UniProt Q08493); assay: PDE enzyme inhibition, radiometric assay; type: biochemical
Outline: as §1

[38] = test system: K562 cells; assay: Cytotoxicity in K562 cells; type: cell-based, human; settings: end of 72-h culture
Outline: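 Actively growing K562 cells were cultured for 72 h with increasing concentrations of the test compound. Terminal viability was scored by automated cell counting or trypan-blue exclusion, or by an ATP-based luminescence assay. Apoptosis was checked by Annexin V flow cytometry.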

Sequence of PDE3A (Q14432 whole entry): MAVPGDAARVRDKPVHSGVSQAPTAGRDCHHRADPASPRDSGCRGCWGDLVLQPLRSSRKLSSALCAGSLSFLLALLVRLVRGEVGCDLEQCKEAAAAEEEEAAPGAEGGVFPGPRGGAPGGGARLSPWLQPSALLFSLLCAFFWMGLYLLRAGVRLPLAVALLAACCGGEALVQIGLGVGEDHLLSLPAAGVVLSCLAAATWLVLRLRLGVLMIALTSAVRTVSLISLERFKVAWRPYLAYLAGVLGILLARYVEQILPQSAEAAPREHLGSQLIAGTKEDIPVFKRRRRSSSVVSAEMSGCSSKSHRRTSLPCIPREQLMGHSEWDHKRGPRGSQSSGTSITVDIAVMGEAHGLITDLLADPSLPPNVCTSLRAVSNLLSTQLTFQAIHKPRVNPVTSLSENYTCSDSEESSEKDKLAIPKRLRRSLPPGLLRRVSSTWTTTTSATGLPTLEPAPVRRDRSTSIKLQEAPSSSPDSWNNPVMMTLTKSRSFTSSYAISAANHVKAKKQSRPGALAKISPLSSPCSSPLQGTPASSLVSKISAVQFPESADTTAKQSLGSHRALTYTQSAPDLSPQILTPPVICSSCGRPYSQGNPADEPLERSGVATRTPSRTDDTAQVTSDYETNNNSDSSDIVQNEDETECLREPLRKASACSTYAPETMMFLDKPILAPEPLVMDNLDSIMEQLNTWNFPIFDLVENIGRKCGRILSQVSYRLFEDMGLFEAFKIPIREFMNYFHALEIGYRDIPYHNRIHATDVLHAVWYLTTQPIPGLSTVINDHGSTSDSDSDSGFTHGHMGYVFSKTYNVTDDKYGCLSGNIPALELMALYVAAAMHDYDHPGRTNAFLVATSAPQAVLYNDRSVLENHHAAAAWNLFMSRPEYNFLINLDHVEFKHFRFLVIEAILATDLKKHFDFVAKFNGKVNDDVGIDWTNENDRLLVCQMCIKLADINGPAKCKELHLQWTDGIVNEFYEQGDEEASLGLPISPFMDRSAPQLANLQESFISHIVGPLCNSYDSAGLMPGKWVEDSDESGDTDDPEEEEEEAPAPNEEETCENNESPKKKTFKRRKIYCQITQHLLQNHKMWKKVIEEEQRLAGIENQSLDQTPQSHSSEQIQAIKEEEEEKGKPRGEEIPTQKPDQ
Sequence of PDE9A2 (O76083 1-533 isoform O76083-2): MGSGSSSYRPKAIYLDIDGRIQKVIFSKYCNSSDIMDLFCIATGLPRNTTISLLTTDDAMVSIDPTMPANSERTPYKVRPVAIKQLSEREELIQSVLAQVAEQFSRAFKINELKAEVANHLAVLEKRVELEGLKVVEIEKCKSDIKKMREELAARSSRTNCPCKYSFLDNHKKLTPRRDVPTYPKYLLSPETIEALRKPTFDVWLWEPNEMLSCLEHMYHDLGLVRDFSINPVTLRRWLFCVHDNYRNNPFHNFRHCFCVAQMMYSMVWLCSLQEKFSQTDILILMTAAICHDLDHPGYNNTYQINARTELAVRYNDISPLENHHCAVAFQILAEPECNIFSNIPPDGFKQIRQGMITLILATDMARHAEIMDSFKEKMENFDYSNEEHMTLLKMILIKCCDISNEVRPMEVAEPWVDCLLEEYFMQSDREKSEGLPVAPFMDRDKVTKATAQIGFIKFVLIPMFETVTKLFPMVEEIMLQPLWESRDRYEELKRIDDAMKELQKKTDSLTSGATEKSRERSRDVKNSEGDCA
Sequence of PDE8B (O95263 whole entry): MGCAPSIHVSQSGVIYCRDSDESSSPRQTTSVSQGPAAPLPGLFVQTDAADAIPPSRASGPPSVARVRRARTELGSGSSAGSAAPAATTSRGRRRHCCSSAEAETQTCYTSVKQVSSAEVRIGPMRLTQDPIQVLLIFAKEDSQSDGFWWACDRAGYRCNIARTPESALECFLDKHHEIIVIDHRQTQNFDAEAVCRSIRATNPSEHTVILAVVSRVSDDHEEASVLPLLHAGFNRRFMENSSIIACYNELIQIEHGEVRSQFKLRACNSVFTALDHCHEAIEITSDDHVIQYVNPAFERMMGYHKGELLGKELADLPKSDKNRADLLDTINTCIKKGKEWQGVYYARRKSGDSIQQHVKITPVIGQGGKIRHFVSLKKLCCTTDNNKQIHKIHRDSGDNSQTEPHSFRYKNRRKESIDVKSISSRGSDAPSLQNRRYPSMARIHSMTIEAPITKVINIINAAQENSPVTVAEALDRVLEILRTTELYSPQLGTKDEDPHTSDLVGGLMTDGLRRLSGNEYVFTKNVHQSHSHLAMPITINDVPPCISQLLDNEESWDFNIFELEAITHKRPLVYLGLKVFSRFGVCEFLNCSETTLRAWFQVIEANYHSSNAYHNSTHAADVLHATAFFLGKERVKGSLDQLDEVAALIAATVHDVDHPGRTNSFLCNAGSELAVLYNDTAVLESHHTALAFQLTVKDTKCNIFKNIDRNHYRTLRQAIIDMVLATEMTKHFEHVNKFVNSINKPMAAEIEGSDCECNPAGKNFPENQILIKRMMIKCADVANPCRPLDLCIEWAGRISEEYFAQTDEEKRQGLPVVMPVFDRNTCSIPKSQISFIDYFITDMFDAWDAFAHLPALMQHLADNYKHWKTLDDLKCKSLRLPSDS
Sequence of PDE6C (P51160 whole entry): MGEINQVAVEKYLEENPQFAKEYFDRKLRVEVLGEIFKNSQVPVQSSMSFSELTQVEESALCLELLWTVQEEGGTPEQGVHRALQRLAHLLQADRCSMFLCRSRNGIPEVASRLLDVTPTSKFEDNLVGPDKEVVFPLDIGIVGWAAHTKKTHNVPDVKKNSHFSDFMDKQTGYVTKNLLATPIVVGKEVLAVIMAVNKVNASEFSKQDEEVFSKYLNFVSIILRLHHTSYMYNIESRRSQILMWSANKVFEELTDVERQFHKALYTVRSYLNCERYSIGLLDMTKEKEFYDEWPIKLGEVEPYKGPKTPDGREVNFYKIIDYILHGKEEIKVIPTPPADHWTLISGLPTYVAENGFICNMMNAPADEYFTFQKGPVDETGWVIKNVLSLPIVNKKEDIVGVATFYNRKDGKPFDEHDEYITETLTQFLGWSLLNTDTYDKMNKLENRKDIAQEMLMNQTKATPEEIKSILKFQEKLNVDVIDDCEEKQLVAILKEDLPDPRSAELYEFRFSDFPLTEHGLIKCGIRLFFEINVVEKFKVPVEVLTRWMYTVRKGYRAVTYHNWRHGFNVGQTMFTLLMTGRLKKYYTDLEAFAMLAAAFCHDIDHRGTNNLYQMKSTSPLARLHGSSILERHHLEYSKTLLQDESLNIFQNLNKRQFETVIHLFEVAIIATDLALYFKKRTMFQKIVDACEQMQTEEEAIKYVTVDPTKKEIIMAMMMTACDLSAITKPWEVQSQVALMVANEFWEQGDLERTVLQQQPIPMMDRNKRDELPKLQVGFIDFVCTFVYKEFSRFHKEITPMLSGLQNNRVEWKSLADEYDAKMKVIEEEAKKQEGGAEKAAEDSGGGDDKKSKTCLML
Sequence of PDE4B2 (Q07343 1-564 isoform Q07343-2): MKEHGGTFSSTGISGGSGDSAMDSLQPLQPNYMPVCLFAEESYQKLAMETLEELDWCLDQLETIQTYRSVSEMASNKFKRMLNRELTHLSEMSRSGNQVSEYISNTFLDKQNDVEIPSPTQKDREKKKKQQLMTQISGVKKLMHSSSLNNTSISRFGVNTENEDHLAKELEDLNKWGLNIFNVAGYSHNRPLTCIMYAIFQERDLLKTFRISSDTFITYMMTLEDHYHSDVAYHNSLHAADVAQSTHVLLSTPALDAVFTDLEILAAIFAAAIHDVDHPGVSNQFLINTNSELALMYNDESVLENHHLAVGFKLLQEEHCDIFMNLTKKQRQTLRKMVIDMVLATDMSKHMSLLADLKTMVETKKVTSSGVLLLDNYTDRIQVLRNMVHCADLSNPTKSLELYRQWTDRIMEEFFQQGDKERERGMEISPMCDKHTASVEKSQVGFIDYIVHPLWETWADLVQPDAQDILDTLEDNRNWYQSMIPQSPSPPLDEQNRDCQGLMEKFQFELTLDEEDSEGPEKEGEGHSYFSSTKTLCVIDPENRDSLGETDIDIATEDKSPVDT
Sequence of PDE4A4 (P27815 whole entry): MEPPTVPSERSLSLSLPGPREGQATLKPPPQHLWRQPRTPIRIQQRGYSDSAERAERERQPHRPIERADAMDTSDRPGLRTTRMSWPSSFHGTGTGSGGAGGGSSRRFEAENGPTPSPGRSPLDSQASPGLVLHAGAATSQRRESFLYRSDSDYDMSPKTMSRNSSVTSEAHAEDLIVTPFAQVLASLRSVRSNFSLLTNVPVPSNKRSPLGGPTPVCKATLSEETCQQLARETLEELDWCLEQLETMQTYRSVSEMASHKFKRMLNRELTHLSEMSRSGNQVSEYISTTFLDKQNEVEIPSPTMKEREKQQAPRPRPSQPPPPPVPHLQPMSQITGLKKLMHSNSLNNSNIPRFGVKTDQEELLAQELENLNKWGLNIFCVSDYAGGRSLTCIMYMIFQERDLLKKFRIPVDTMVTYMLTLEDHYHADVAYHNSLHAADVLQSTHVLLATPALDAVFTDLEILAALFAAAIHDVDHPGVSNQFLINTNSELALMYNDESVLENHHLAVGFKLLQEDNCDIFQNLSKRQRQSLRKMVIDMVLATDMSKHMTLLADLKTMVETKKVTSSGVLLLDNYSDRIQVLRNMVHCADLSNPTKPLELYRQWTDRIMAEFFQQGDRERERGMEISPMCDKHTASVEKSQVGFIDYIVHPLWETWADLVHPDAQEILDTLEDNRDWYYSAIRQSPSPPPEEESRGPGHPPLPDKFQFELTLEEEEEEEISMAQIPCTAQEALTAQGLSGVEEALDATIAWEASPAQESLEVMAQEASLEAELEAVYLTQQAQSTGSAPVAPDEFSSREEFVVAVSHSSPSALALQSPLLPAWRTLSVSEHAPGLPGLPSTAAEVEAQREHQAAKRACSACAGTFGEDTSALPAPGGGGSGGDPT

IC50 [3]: > 100 µM
IC50 [4]: > 100 µM
IC50 [5]: > 100 µM
IC50 [6]: > 100 µM
IC50 [7]: > 100 µM
IC50 [11]: > 100 µM
IC50 [12]: 0.01 µM
IC50 [13]: > 100 µM
IC50 [14]: > 100 µM
IC50 [15]: > 100 µM
IC50 [17]: > 100 µM
IC50 [18]: > 100 µM
IC50 [19]: > 100 µM
IC50 [20]: > 100 µM
IC50 [21]: > 100 µM
brain exposure levels lower than PF-04447943 ([23]; C57Bl/6J mice, 10 mg/kg/day for five days): 5 fold
Kp at 5 days ([23]; C57Bl/6J, mouse, brain/plasma, 10 mg/kg/day): 0.07
IC50 [24]: > 100 µM
IC50 [27]: > 100 µM
IC50 [28]: > 100 µM
IC50 [29]: > 100 µM
IC50 [30]: 88.4 µM
IC50 [32]: 8.48 µM
IC50 [33]: 81.9 µM
IC50 [34]: > 100 µM
IC50 [35]: 12.2 µM
IC50 [36]: > 100 µM
IC50 [37]: > 100 µM
Structure (SMILES): C[C@@H]1CN(Cc2ncccn2)C[C@H]1c1cn2c(C3CCOCC3)ncc2c(=O)[nH]1 [IMR-687]
peripheral WBC counts ([1]; normal rats, up to 6 months, super-physiological doses): did not result in any reduction in peripheral WBC counts
myelotoxicity, histological examination of bone marrow smears ([1]; rats): did not demonstrate any myelotoxicity
myelotoxicity, histological examination of bone marrow smears ([2]; data not shown): did not demonstrate any myelotoxicity
peripheral WBC counts ([2]; up to 9 months, oral daily 10, 25, or 50 mg/kg): did not result in any reduction in peripheral WBC counts
WBC lower than vehicle ([8]; 30 mg/kg): 36%
increase in Hb ([8]; 30 mg/kg): 1.5 g/dL
increase in hematocrit ([8]; 30 mg/kg): 10%
increase in mature RBC ([8]; 30 mg/kg): 27%
increase in plasma nitrite levels ([8]; 30 mg/kg): ~2.5 fold
reduction in reticulocyte counts ([8]; 30 mg/kg): 36%
reduction of MPO levels ([8]; 30 mg/kg): 2.3 fold
reduction of plasma bilirubin and LDH vs vehicle treated SS mice ([8]; 30 mg/kg): over 2 fold
reduction of plasma free Hb levels ([8]; 30 mg/kg): over 55%
lung MPO levels ([8]; 30 mg/kg, HbSS-Townes vehicle 3.1 mU/L, P<0.0001): 1.3 mU/L
reduction of lung arginase vs vehicle ([8]; 30 mg/kg, P<0.0001): 25%
plasma bilirubin ([8]; 30 mg/kg, P<0.01): 4.7 mg/dL
LDH activity ([8]; 30 mg/kg, P<0.05): 102 AU
plasma nitrite levels ([8]; 30 mg/kg, untreated SS mice 0.56 mg/mL, P<0.05): 1.39 mg/mL
WBC count ([8]; 30 mg/kg, vehicle 38.2×10^9/L, P<0.05): 2.41e+10 L⁻¹
decrease in sickled RBC vs vehicle ([8]; 30 mg/kg/day): 2 fold
increase in the percent of HbF+ F-cells vs vehicle ([8]; 30 mg/kg/day): greater than 3 fold
percent of HbF+ F-cells ([8]; 30 mg/kg/day, vehicle 8.4%): 27.3%
percent sickled RBC ([8]; 30 mg/kg/day, vehicle 56.3%): 24.4%
effect on locomotor activity or behavioral responses [9]: no effect
conditioned fear responses [10]: no effect
impact on fertility or fetal development [16]: did not impact fertility or fetal development
genotoxicity [22]: not genotoxic
HbF induction (ELISA) [25]: dose-dependently induced more HbF than either BAY73-6691 or BAY 41-2271
HbF induction relative to a dose of HU that demonstrated cytotoxicity ([25]; 10 μM IMR-687): 4.6 times
microvascular stasis ([26]; 10 mg/kg/day for ten days, 1 h in normoxia, vehicle 33%, P<0.05): 20%
microvascular stasis ([26]; 10 mg/kg/day for ten days, 4 h in normoxia, vehicle 16%, ns): 14%
microvascular stasis ([26]; 30 mg/kg/day for ten days, 4 h in normoxia, vehicle 16%, P<0.01): 7%
HbF induction [31]: Induction of HbF by IMR-687 was observed
Cytotoxicity (cell counts) [38]: not observed
